In ChEMBL document CHEMBL3102735, “Enhancing the pharmacodynamic profile of a class of selective COX-2 inhibiting nitric oxide donors” (Bioorg Med Chem, 2014):
Activity calls are given as the source filed them. No cut-off for these calls is given here.

Key:
[1] = target: T1, Prostaglandin G/H synthase 1 (Mus musculus, UniProt P22437); experiment: Inhibition of COX-1 in mouse J774 cells using arachidonic acid as substrate assessed as inhibition of prostaglandin E2 production preincubated for 15 mins followed by substrate addition measured after 30 mins by RIA; format: cell-based
T1 sequence (P22437 whole entry): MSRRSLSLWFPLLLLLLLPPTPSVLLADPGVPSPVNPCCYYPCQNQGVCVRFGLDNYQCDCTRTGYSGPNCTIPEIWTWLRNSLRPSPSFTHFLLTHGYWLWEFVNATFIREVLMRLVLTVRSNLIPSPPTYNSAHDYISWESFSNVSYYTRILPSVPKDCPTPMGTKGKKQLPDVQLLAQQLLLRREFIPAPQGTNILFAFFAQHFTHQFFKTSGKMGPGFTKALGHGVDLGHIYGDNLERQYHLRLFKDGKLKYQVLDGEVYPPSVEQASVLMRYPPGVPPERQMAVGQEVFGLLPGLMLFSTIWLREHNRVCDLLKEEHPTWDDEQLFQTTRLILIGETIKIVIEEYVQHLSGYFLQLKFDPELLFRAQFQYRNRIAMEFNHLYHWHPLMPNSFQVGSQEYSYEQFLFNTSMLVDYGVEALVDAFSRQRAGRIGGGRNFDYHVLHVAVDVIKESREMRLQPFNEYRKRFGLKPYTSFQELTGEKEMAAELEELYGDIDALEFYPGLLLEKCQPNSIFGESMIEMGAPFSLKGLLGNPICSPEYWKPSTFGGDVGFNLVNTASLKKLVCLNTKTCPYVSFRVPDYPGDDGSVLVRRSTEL
Summary of the method: (§1)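 J774 murine macrophages pretreated 15 min with compound (10 µM; lower concentrations 0.01–1 µM where needed), then incubated 30 min at 37 °C with 15 µM arachidonic acid; supernatant PGE2 measured by RIA. Triplicate wells, mean of three experiments of percent inhibition versus control; IC50 by sigmoidal fit.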

[2] = target: T2, Prostaglandin G/H synthase 2 (Mus musculus) (UniProt Q05769); experiment: Inhibition of LPS-induced COX-2 in mouse J774 cells using arachidonic acid as substrate assessed as inhibition of prostaglandin E2 production at 10 uM preincubated for 15 mins followed by substrate addition measured after 30 mins by RIA; format: cell-based
T2 sequence (whole entry): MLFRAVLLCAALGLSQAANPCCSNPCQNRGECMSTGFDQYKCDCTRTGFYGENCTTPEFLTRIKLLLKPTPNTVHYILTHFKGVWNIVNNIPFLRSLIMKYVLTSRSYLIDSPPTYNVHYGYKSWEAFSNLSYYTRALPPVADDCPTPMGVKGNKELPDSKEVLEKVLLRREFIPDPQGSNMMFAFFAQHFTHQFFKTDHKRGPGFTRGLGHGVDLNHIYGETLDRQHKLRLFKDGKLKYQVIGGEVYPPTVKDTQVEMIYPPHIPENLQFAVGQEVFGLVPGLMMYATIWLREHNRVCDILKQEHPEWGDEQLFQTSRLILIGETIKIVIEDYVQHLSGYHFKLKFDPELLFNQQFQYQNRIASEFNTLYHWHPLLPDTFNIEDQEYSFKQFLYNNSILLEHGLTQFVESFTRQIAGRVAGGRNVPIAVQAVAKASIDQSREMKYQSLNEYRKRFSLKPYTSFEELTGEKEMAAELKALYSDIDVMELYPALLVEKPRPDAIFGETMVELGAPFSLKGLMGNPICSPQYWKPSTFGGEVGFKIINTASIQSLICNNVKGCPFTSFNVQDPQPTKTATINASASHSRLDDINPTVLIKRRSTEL

[3] = target: T3, Prostaglandin G/H synthase 1 (Mus musculus) (UniProt P22437); experiment: Inhibition of COX-1 in mouse J774 cells using arachidonic acid as substrate assessed as inhibition of prostaglandin E2 production at 10 uM preincubated for 15 mins followed by substrate addition measured after 30 mins by RIA; format: cell-based; summary of the method: as §1
T3 sequence (whole entry): T1 sequence (P22437 whole entry)

[4] = system: Mus musculus; experiment: Analgesic activity in Swiss albino mouse assessed as reduction of acetic acid-induced writhing at 20 mg/kg, po measured every 10 mins after 5 mins of administration relative to control; format: functional; set-up: scale not given: the % may be the effect or the level left
Summary of the method: (§2)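 Male Swiss albino mice (23–25 g), compound given orally in CMC vehicle; writhing induced by 0.6% acetic acid (10 mL/kg) ip. Stretching movements counted for 10 min, starting 5 min after administration; percent reduction versus CMC-treated animals.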

[5] = system: Mus musculus; experiment: Analgesic activity in po dosed Swiss albino mouse assessed as reduction of acetic acid-induced writhing measured every 10 mins after 5 mins of administration; format: functional, organism-based; summary of the method: as §2
[6] = system: Mus musculus; experiment: Analgesic activity in Swiss albino mouse assessed as reduction of acetic acid-induced writhing at 3 mg/kg, po measured every 10 mins after 5 mins of administration relative to control; format: functional; set-up: scale not given: the % may be the effect or the level left; summary of the method: as §2
[7] = system: Thoracic aorta; experiment: Ex vivo vasorelaxant activity in Wistar rat endothelium thoracic aortic ring assessed as reduction of KCl-induced contraction in presence of guanylate cyclase inhibitor ODQ; format: functional
Summary of the method: (§3)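 Endothelium-denuded thoracic aortic rings from male Wistar rats (250–350 g) in oxygenated Tyrode-type buffer at 37 °C, isometric tension recording. Rings precontracted with 30 mM KCl, then 3-fold increasing compound concentrations (1 nM–10 µM) added, also with 1 µM ODQ preincubated. Emax as % of KCl tone; pIC50; mean ± SE of 6–10 experiments.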

[8] = system: Mus musculus; experiment: Analgesic activity in Swiss albino mouse assessed as reduction of acetic acid-induced writhing at 10 mg/kg, po measured every 10 mins after 5 mins of administration relative to control; format: functional; set-up: scale not given: the % may be the effect or the level left; summary of the method: as §2
[9] = system: J774; experiment: Selectivity index, ratio of IC50 for COX-1 to IC50 for COX-2 in mouse J774 cells; format: cell-based
Summary of the method: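 J774 macrophages stimulated 24 h with E. coli LPS (10 µg/mL) to induce COX-2, with or without compound (0.01–10 µM); supernatant PGE2 by RIA. Triplicate wells, three experiments, percent inhibition versus control, IC50 by sigmoidal fit; selectivity as COX-1/COX-2 IC50 ratio.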

[10] = system: Thoracic aorta; experiment: Ex vivo vasorelaxant activity in Wistar rat endothelium thoracic aortic ring assessed as reduction of KCl-induced contraction at 0.001 uM to 10 uM relative to control; format: functional; summary of the method: as §3
[11] = system: Mus musculus; experiment: Analgesic activity in Swiss albino mouse assessed as reduction of acetic acid-induced writhing at 40 mg/kg, po measured every 10 mins after 5 mins of administration relative to control; format: functional; set-up: scale not given: the % may be the effect or the level left; summary of the method: as §2
[12] = system: Thoracic aorta; experiment: Ex vivo vasorelaxant activity in Wistar rat endothelium thoracic aortic ring assessed as reduction of KCl-induced contraction; format: functional, tissue-based; summary of the method: as §3
[13] = target: T4, Prostaglandin G/H synthase 2 (Mus musculus, UniProt Q05769); experiment: Inhibition of LPS-induced COX-2 in mouse J774 cells using arachidonic acid as substrate assessed as inhibition of prostaglandin E2 production preincubated for 15 mins followed by substrate addition measured after 30 mins by RIA; format: cell-based
T4 sequence (Q05769 whole entry): T2 sequence (whole entry)

[14] = system: Mus musculus; experiment: Antihyperalgesic activity in Swiss albino mouse assessed as reduction in carrageenan-induced inflammation at 10 mg/kg, po after 30 mins relative to control; format: functional; set-up: scale not given: the % may be the effect or the level left
[15] = system: Mus musculus; experiment: Antihyperalgesic activity in Swiss albino mouse assessed as reduction in carrageenan-induced inflammation at 10 mg/kg, po after 90 mins relative to control; format: functional; set-up: scale not given: the % may be the effect or the level left
[16] = system: Mus musculus; experiment: Antihyperalgesic activity in Swiss albino mouse assessed as reduction in carrageenan-induced inflammation at 10 mg/kg, po after 60 mins relative to control; format: functional; set-up: scale not given: the % may be the effect or the level left
[17] = system: Mus musculus; experiment: Antihyperalgesic activity in Swiss albino mouse assessed as reduction in carrageenan-induced inflammation at 10 mg/kg, po after 120 mins relative to control; format: functional; set-up: scale not given: the % may be the effect or the level left
[18] = system: Mus musculus; experiment: Antiinflammatory activity in Swiss albino mouse assessed as reduction in carrageenan-induced paw edema at 10 mg/kg, po relative to control; format: functional; set-up: scale not given: the % may be the effect or the level left
Summary of the method: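 Intraplantar carrageenan, compound po in CMC; volume of right hind paw measured 4 h after carrageenan injection and compared with saline/carrageenan-treated controls; percent oedema reduction.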

[19] = system: Liver; experiment: Induction of nitric oxide production in Wistar rat liver homogenate assessed as nitrite level at 1 mM; format: functional, tissue-based; settings: TDE = time-dependent effect
[20] = system: Liver; experiment: Induction of nitric oxide production in Wistar rat liver homogenate assessed as NOx level at 1 mM; format: functional, tissue-based; settings: TDE = time-dependent effect
[21] = system: Liver; experiment: Induction of nitric oxide production in Wistar rat liver homogenate assessed as nitrate level at 1 mM; format: functional, tissue-based; settings: TDE = time-dependent effect
[22] = system: Liver; experiment: Induction of nitric oxide production in Wistar rat liver homogenate assessed as nitrate level at 1 mM after 1 to 150 mins; format: functional, tissue-based
[23] = system: Liver; experiment: Induction of nitric oxide production in Wistar rat liver homogenate assessed as NOx level at 1 mM after 1 to 150 mins; format: functional, tissue-based
[24] = system: Liver; experiment: Induction of nitric oxide production in Wistar rat liver homogenate assessed as nitrite level at 1 mM after 1 to 150 mins; format: functional, tissue-based
[25] = target: T5, Prostaglandin G/H synthase 2 (Homo sapiens, UniProt P35354); set-up: species or system Blood
T5 sequence (P35354 whole entry): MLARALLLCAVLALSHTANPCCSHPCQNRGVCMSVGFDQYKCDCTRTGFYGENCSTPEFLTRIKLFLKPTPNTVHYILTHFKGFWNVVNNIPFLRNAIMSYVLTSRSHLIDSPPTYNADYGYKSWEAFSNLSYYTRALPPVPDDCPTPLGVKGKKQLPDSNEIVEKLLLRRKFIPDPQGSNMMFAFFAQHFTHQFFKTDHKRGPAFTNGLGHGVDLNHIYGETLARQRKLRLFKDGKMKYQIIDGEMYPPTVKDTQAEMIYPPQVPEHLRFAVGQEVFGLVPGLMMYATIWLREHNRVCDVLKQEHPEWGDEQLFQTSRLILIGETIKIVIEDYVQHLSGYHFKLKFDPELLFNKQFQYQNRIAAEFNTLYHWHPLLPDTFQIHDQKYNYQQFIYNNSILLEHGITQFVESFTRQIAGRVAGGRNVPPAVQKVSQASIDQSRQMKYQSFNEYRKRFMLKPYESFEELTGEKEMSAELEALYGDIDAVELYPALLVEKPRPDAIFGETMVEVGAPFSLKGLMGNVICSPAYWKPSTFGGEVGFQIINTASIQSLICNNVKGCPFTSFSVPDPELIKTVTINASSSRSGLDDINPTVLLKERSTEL

[26] = target: Prostaglandin G/H synthase 1 (Homo sapiens, UniProt P23219); experiment: Inhibition of COX-1 in human whole blood assessed as thromboxane B2 production by RIA
Prostaglandin G/H synthase 1 (Homo sapiens, UniProt P23219), sequence (P23219 whole entry): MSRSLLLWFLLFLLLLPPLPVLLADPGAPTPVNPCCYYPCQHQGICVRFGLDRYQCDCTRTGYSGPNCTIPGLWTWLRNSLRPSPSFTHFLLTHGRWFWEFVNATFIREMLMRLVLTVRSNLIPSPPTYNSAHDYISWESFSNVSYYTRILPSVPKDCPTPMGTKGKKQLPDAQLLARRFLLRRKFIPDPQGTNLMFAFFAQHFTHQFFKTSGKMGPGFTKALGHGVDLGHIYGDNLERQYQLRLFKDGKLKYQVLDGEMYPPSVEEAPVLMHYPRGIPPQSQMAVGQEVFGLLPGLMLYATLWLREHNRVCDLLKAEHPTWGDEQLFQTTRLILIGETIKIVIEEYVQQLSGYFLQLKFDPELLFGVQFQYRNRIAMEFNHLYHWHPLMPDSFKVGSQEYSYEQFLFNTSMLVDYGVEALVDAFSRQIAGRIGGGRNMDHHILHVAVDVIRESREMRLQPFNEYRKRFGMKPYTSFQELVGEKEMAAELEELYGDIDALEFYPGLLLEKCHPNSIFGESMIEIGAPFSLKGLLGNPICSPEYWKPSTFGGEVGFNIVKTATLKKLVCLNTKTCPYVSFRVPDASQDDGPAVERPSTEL

SMILES | IC50 [1] [nM] | inhibition [2] [%] | inhibition [3] [%] | Activity [4] [%] | Activity [5] | Activity [6] [%] | Activity [7] | Activity [8] [%] | Ratio IC50 [9] | Emax [10] [%] | IC50 [12] [nM] | IC50 [13] [nM] | also measured
Cc1c(CC(=O)NC(CCO[N+](=O)[O-])C(=O)O)cc(-c2ccc(S(C)(=O)=O)cc2)n1-c1ccc(F)cc1 (racemic) | > 10000 | 89 | 6 | 54 | Dose-dependent effect | 0 | inactive | 30 | > 6.2 |  |  |  | 
Cc1c(CC(=O)NCCCO[N+](=O)[O-])cc(-c2ccc(S(C)(=O)=O)cc2)n1-c1cccc(F)c1 | > 10000 | 100 | 0 | 8.6 | Dose-dependent effect |  | inactive | 0 | > 40 | 69 | 1660 | 250 | Activity [11]: 30%
Cc1c(CC(=O)NCCCO[N+](=O)[O-])cc(-c2ccc(S(C)(=O)=O)cc2)n1-c1ccc(F)cc1 | > 10000 | 100 | 0 | 37 | Dose-dependent effect | 17 |  | 37 | > 32 |  |  | 310 | 
Cc1ccc(-c2cc(C(F)(F)F)nn2-c2ccc(S(N)(=O)=O)cc2)cc1 [CELECOXIB] |  |  |  |  | Dose-dependent effect |  |  | 59 |  |  |  |  | Activity [14]: 45%; Activity [15]: 56%; Activity [16]: 75%; Activity [17]: 39%; Activity [18]: 17%
COc1ccc2cc([C@H](C)C(=O)OCCCCO[N+](=O)[O-])ccc2c1 [NAPROXCINOD] |  |  |  |  |  |  | inactive |  |  | 68 | 468 |  | Activity [19]: tde; Activity [20]: tde; Activity [21]: tde; Activity [22]: 340 µM; Activity [23]: 368 µM; Activity [24]: 27.6 µM
Cc1c(CC(=O)NCCO)cc(-c2ccc(S(C)(=O)=O)cc2)n1-c1ccc(F)cc1 | > 10000 | 100 | 0 | 61 | Dose-dependent effect |  |  | 37 | > 33 |  |  |  | IC50 [25]: 1400 nM; IC50 [26]: 1900 nM
